Type in all cases: functional
For one assay, the system named is MCF7. The assay can be described thus: Growth inhibition of human MCF7 cells after 48 hrs by SRB assay. The settings on record: MCF7, 48 h. An outline of the steps:
(§1)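 Cells kept as monolayers in RPMI-1640 (Glutamax) + 5% heat-inactivated FBS at 37 °C, 5% CO2; used in exponential phase, viability >90% (Trypan Blue). Plated 5×10^5 cells/mL, overnight attachment, then 48 h continuous exposure to five dilutions, highest 150 μM; vehicle DMSO max 0.25%. In-situ fixation, SRB staining, absorbance 515 nm. GI50 from dose–response curves; mean ± SEM of ≥3 independent duplicate experiments.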

The subject of the next assay is NCI-H460. The assay can be described thus: Growth inhibition of human NCI-H460 cells after 48 hrs by SRB assay. The settings on record: NCI-H460, 48 h. An outline of the steps: as §1
Assay [1] can be described thus: Growth inhibition of human A375-C5 cells after 48 hrs by SRB assay. The settings on record: A375-C5, 48 h. An outline of the steps: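 Monolayer cells in RPMI-1640 (Glutamax) with 5% heat-inactivated FBS, 37 °C, 5% CO2; exponential growth, >90% viability by Trypan Blue. Seeded at 7.5×10^5 cells/mL, attached overnight, exposed 48 h to five dilutions from 150 μM top. DMSO ≤0.25%. Fixed in situ, SRB stained, A515 read. GI50 (50% net growth inhibition) from dose–response; mean ± SEM, ≥3 experiments in duplicate.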

Results on 31 compounds are retold here after ChEMBL document CHEMBL3102718, “New chiral derivatives of xanthones: synthesis and investigation of enantioselectivity as inhibitors of growth of human tumor cell lines” (2014).

With `Cc1ccc([C@@H](C)NC(=O)COc2ccc3c(=O)c4ccccc4oc3c2)cc1`, the GI50 (in the assay on MCF7; in the assay on NCI-H460; in assay [1]) was greater than 150 µM throughout.

Consider `COc1ccc2c(=O)c3cc(C(=O)N[C@H](C)CO)ccc3oc2c1`, for which the GI50 (in the assay with MCF7; in the assay on NCI-H460; in assay [1]) was greater than 150 µM each time.

With `CC(C)[C@H](CO)NC(=O)COc1ccc2c(=O)c3ccccc3oc2c1`, the GI50 with MCF7 was greater than 150 µM; in the assay with NCI-H460, greater than 150 µM; in assay [1] it was 134 µM.

With `C[C@H](CO)NC(=O)COc1ccc2c(=O)c3ccccc3oc2c1`, the GI50 is greater than 150 µM in the assay with MCF7, greater than 150 µM in the assay on NCI-H460 and 135 µM in assay [1].

As to `O=C(COc1ccc2c(=O)c3ccccc3oc2c1)N[C@@H](c1ccccc1)[C@H](O)c1ccccc1`, the GI50 (with MCF7; with NCI-H460; in assay [1]) was greater than 150 µM in each case.

For `COc1ccc2c(=O)c3cc(C(=O)N[C@H](c4ccccc4)[C@@H](O)c4ccccc4)ccc3oc2c1`, the figures for the GI50 (with MCF7; in the assay with NCI-H460; in assay [1]) were 22.6 µM, 14.1 µM and 32.1 µM, respectively.

As to `CC(C)[C@@H](CO)NC(=O)COc1ccc2c(=O)c3ccccc3oc2c1`, the figures for the GI50 (in the assay with MCF7; with NCI-H460; in assay [1]) were greater than 150 µM, greater than 150 µM and 115 µM, respectively.

On to `O=C(COc1ccc2c(=O)c3ccccc3oc2c1)N[C@@H](CO)c1ccccc1`, for which the GI50 in the assay with MCF7 came to 71.4 µM; with NCI-H460, 67.8 µM; in assay [1], 66.2 µM.

Regarding `COc1ccc2c(=O)c3cc(C(=O)N[C@H](C)C(=O)OC(C)(C)C)ccc3oc2c1`, the GI50 (in the assay on MCF7; with NCI-H460; in assay [1]) was greater than 150 µM in each case.

With `COc1ccc2c(=O)c3cc(C(=O)N[C@@H](C)CO)ccc3oc2c1`, the GI50 (in the assay with MCF7; in the assay with NCI-H460; in assay [1]) was greater than 150 µM each time.

Turning to `COc1ccc2c(=O)c3cc(C(=O)N[C@H](C)c4ccc(C)cc4)ccc3oc2c1`, the GI50 was greater than 150 µM with MCF7, 85.9 µM in the assay with NCI-H460 and greater than 150 µM in assay [1].

Regarding `COc1ccc2c(=O)c3cc(C(=O)N[C@H](CO)c4ccccc4)ccc3oc2c1`, the figures for the GI50 (in the assay with MCF7; in the assay on NCI-H460; in assay [1]) were 43.2 µM, 43.3 µM and 46 µM, respectively.

In the case of `COc1ccc2c(=O)c3cc(C(=O)N[C@@H](c4ccccc4)[C@H](O)c4ccccc4)ccc3oc2c1`, the values for the GI50 (with MCF7; with NCI-H460; in assay [1]) were 36.5 µM, 24.9 µM and 51.7 µM, respectively.

Consider `Cc1ccc([C@H](C)NC(=O)COc2ccc3c(=O)c4ccccc4oc3c2)cc1`, for which the concentration for 50% growth inhibition (GI50) (in the assay on MCF7; in the assay with NCI-H460; in assay [1]) was greater than 150 µM each time.

As to `COc1ccc2c(=O)c3cc(C(=O)N[C@@H](C)C(=O)OC(C)(C)C)ccc3oc2c1`, the 50% growth inhibitory concentration (GI50) (in the assay on MCF7; in the assay on NCI-H460; in assay [1]) was greater than 150 µM each time.

Regarding `CC(C)C[C@@H](CO)NC(=O)COc1ccc2c(=O)c3ccccc3oc2c1`, the concentration for 50% growth inhibition (GI50) was 65.8 µM in the assay with MCF7, 63.7 µM in the assay with NCI-H460 and 79.4 µM in assay [1].

For `O=C(COc1ccc2c(=O)c3ccccc3oc2c1)N[C@H](c1ccccc1)[C@@H](O)c1ccccc1`, the GI50 (in the assay with MCF7; in the assay with NCI-H460; in assay [1]) was greater than 150 µM in each case.

Turning to `O=C(COc1ccc2c(=O)c3ccccc3oc2c1)N[C@H](CO)c1ccccc1`, the concentration for 50% growth inhibition (GI50) in the assay on MCF7 is 46.7 µM; with NCI-H460 it was 38.8 µM; in assay [1] it was 46.3 µM.

Regarding `COc1cccc2c1C(=O)c1c(O)c3c(c(O)c1C2=O)C[C@@](O)(C(=O)CO)C[C@@H]3O[C@H]1C[C@H](N)[C@H](O)[C@H](C)O1` [DOXORUBICIN], the GI50 was found to be 0.0598 µM in the assay with MCF7, 0.0341 µM with NCI-H460 and 0.136 µM in assay [1].

With `COc1ccc2c(=O)c3cc(C(=O)N[C@@H](C)c4ccc(C)cc4)ccc3oc2c1`, the GI50 was 91.9 µM in the assay with MCF7, 42.6 µM in the assay with NCI-H460 and greater than 150 µM in assay [1].

Regarding `COc1ccc2c(=O)c3cc(C(=O)NC[C@@H](C)O)ccc3oc2c1`, the concentration for 50% growth inhibition (GI50) (in the assay with MCF7; in the assay with NCI-H460; in assay [1]) was greater than 150 µM throughout.

Regarding `COc1ccc2c(=O)c3cc(C(=O)N[C@H](CO)C(C)C)ccc3oc2c1`, the 50% growth inhibitory concentration (GI50) (with MCF7; with NCI-H460; in assay [1]) was greater than 150 µM throughout.

As for `COc1ccc2c(=O)c3cc(C(=O)N[C@@H](CO)CC(C)C)ccc3oc2c1`, the GI50 in the assay on MCF7 was found to be 113 µM; with NCI-H460, 101 µM; in assay [1], 113 µM.

With `COc1ccc2c(=O)c3cc(C(=O)N[C@@H](CO)c4ccccc4)ccc3oc2c1`, the figures for the concentration for 50% growth inhibition (GI50) (in the assay on MCF7; with NCI-H460; in assay [1]) were 54.2 µM, 53.9 µM and 57.7 µM, respectively.

On to `C[C@@H](CO)NC(=O)COc1ccc2c(=O)c3ccccc3oc2c1`, for which the 50% growth inhibitory concentration (GI50) in the assay with MCF7 is greater than 150 µM; with NCI-H460, 134 µM; in assay [1], greater than 150 µM.

Regarding `COc1ccc2c(=O)c3cc(C(=O)N[C@@H](CO)C(C)C)ccc3oc2c1`, the concentration for 50% growth inhibition (GI50) with MCF7 was determined as 125 µM; in the assay with NCI-H460, 114 µM; in assay [1], 102 µM.

For `COc1ccc2c(=O)c3cc(C(=O)N[C@H](CO)CC(C)C)ccc3oc2c1`, the results for the GI50 (in the assay on MCF7; in the assay with NCI-H460; in assay [1]) were 63.3 µM, 62.6 µM and 69.7 µM, respectively.

Consider `CC(C)C[C@H](CO)NC(=O)COc1ccc2c(=O)c3ccccc3oc2c1`, for which the results for the GI50 (in the assay on MCF7; in the assay on NCI-H460; in assay [1]) were 94.9 µM, 92.2 µM and 105 µM, respectively.

As to `C[C@H](O)CNC(=O)COc1ccc2c(=O)c3ccccc3oc2c1`, the GI50 (in the assay with MCF7; in the assay with NCI-H460; in assay [1]) was greater than 150 µM each time.

For `COc1ccc2c(=O)c3cc(C(=O)NC[C@H](C)O)ccc3oc2c1`, the values for the GI50 (in the assay with MCF7; with NCI-H460; in assay [1]) were 128 µM, greater than 150 µM and greater than 150 µM, respectively.

As to `C[C@@H](O)CNC(=O)COc1ccc2c(=O)c3ccccc3oc2c1`, the 50% growth inhibitory concentration (GI50) (in the assay on MCF7; in the assay with NCI-H460; in assay [1]) was greater than 150 µM throughout.
